For this series, the system named is MS2 coat protein. The series is described as follows: apparent Kd, MS2 coat protein; higher = weaker binding; RNA-MaP array; FMN 200 µM where present. The gist of the method:
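Stalled E. coli RNA polymerase transcribed each design on Illumina sequencing-chip clusters. The clusters were titrated with SNAP-549-labelled MS2 coat protein, starting at 0.7 or 1.5 nM and doubling up to 3 µM, first without ligand and then with constant ligand, in 100 mM Tris-HCl pH 7.5, 80 mM KCl, 4 mM MgCl2, BSA, DTT, yeast tRNA and Tween-20. Green signal was normalised to red-channel RNA signal and to the control-cluster median Fmax. The apparent Kd is the median of filtered binding-curve fits made for each cluster.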

Setting [1] is: designed as: ON switch for flavin mononucleotide, no ligand.
[2] abbreviates: ligand present: flavin mononucleotide, designed as: ON switch for flavin mononucleotide.
Setting [3] is: designed as: OFF switch for flavin mononucleotide, no ligand.
[4] abbreviates: ligand present: flavin mononucleotide, designed as: OFF switch for flavin mononucleotide.

Broadly, the apparent Kd is the concentration giving half-maximal binding under the conditions of the assay. On to “GGACAUUUACAGAAGGGCAAUUUAUUUAUUGAUUAUUUAGUUCUGUUUUGCAGGAUAUGUAAUACAUGAGGAUCACCCAUGUCC”, for which the “apparent Kd” value is, setting by setting: under setting [1], 188 nM; under setting [2], 74 nM.

For “ACAGAUGCUGACAUGAGGAUCACCCAUGUUAGAUUGUUAUGUCAGGAUAUUAUCUGGCAACCAGAUGAGAAGGGACCAUCUGUG”, the “apparent Kd” value under setting [1] turned out to be 16.5 nM and the “apparent Kd” value under setting [2] amounted to 7.33 nM.

Take “CGCUACUGCCAGAAGGACAUGAGGAUCACCCAUGUAGGAUAUGGGUGUCGAGGACCAGUGUAGAGAAACUACGCUACAGUAGCG”: the “apparent Kd” value reads like this: under setting [1], 958 nM; under setting [2], 57.6 nM.

With “AAUAACAGAGGAUAUACUGUUUUAUGUGUUUGUUAUUUUGAACAUGAGGAUCACCCAUGUAGAAGGCUGAAUAA”, the “apparent Kd” value runs as follows: under setting [3], 24.6 nM; under setting [4], 22.1 nM.

On to “CAAUUUAUAACAGGAUAUGUAAUACAAUAGUUAAUAGAAGGGUUUAAUACAUGAGGAUCACCCAUGUCAUGUGUCAUAAUUACC”, for which the “apparent Kd” value is 33 nM under setting [3] and 26 nM under setting [4].

As for “CUUUUGUGAGGAUAUCAGUAGUAAAUAAAUAAAUUUACUACUGAGAAGGCACAUGAGGAUCACCCAUGUUCCUC”, the “apparent Kd” value runs as follows: under setting [3], 39.1 nM; under setting [4], 292 nM.

For the sequence “UAUAGGCUAGGAUAUACAACACUUGGUUCGAAUGUUUGGAGACAUGAGGAUCACCCAUGUAGAAGGAGCAUUUC”, the “apparent Kd” value under setting [3] was determined as 64.8 nM and the “apparent Kd” value under setting [4] was 190 nM.

For “AUCAGCUCGUCAGGAUAUACGUCACUGCGUCAGCAGUGUGGUAACAUCACAUGAGGAUCACCCAUGUAGAAGGGACGAGCUGAU”, the “apparent Kd” value was 5.84 nM under setting [3] and 11.3 nM under setting [4].

As for “AGGUACGGUCGAUCAUAUCAAGGUAGAAGGCGACUGGGAAUGUGAGACAUGAGGAUCACCCAUGUCGAGGAUAUACCUGAAAGU”, the “apparent Kd” value reads like this: under setting [3], 88.9 nM; under setting [4], 50.1 nM.

As to “GAAGCGCUUGACAUGAGGAUCACCCAUGUUAGAUUGUUAUGUCAGGAUAUAGUCUAGAAACUAGACUAGAAGGGAUAUGCUUCU”, the “apparent Kd” value is, setting by setting: under setting [1], 300 nM; under setting [2], 43.1 nM.

As to “AGGAAGCAAGGAUAUACGAGGAGAAGGUGGAGAGUUAAAGGACAUGAGGAUCACCCAUGUAGAAGGUGCGAGAA”, the “apparent Kd” value under setting [3] is 59.7 nM and the “apparent Kd” value under setting [4] worked out at 76.8 nM.

With “GUGGCAUGAGGAUAUCGAGGUUAGUACAUGAGGAUCACCCAUGUUAUCCAGGUGUCGGUUCGAGAAGGCAUGGCAC”, the “apparent Kd” value under setting [3] was 326 nM and the “apparent Kd” value under setting [4] worked out at 302 nM.

As for “UUUCUCUGUGUGAGGAUAUACUUGUUUGGGUUUUUGUAGAAGGCACAUGAGGAUCACCCAUGUAUUUUGUCGUG”, the “apparent Kd” value by setting is: under setting [3], 34.4 nM; under setting [4], 55.6 nM.

As to “GAUCGAAACACUCCUUACACUACAUGAGGAUCACCCAUGUAGCAGGAUAUCAUUGCUCCUCGCUGUGAGAAGGGCUACGGGCGA”, the “apparent Kd” value runs as follows: under setting [3], 7.3 nM; under setting [4], 14 nM.

On to “UAGCUCUCGGCAGGAUAUCCUGCAUAAUGUCGAGUCCGCGCCCGGACAUGAGGAUCACCCAUGUAGGAGAAGGGCCCACGGGCU”, for which the “apparent Kd” value reads like this: under setting [3], 24.2 nM; under setting [4], 45.5 nM.

On to “AACAGUACAGGAUAUACAUGAGGAUCACCCAUGUGAGAAUUAUGUGGCGUACCACAAAGUAGAAGGGUACUGGA”, for which the “apparent Kd” value was found to be 81.7 nM under setting [3] and 308 nM under setting [4].

Turning to “GUAGCAUGCAGGCAGGAUAUUCAUAUUAAAACAUGAGGAUCACCCAUGUAGGCCGAAAGGCCUUGGGAGAAGGGCCACAUGCUAC”, the “apparent Kd” value reads like this: under setting [1], 786 nM; under setting [2], 52.6 nM.

“GGCGUGUUAGGAUAUCGCGGCGGCGGCGUUUGUUGUUGUUGUGAGAAGGAACAUGAGGAUCACCCAUGUGCGCC”: the “apparent Kd” value by setting is: under setting [3], 18.4 nM; under setting [4], 27.4 nM.

Take “AUGCCCUGAGGAUAUCUCAUCCCGCACAUGAGGAUCACCCAUGUUCUUCUCCGGGUUCCGAGAGAAGGCAGGCCUA”: the “apparent Kd” value under setting [3] turned out to be 157 nM and the “apparent Kd” value under setting [4] stood at 81.9 nM.

For “UGAUCUAUGUAGAAGGCCCAUAUCUAUAUUUAGGGAGGAUAUACAUGAGGAUCACCCAUGUAUAGAGCGAGUGGACUCGUCACC”, the “apparent Kd” value is, setting by setting: under setting [3], 18.1 nM; under setting [4], 47.3 nM.

For the origin of these results see the EternaBench riboswitch data.
